By IC50 is commonly meant the concentration that gives 50% inhibition. The low end stands for inhibition by little substance, the high end for a need for much substance.

Molecules are shown by their SMILES.

Data set [1] addresses T1, Cathepsin B (Homo sapiens, UniProt P07858). The data set is described as follows: Inhibition of human liver cathepsin B. Summed up:
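Enzyme activated 15 min in assay buffer (100 mM Na/K phosphate pH 6.8, 1 mM EDTA, 2 mM DTT), then incubated 1 h at room temperature with 15 µM Z-Arg-Arg-AMC and compound. Compound given as 16 2-fold dilutions, 50 µM to 1.5 nM. AMC fluorescence read at ex 355/em 460 nm. Triplicate plates gave three independent IC50 values.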

Data set [2] has as its target T1, Cathepsin B. As to the kind of experiment: Inhibition of human liver cathepsin B pre-incubated for 17 hrs in assay buffer with DTT. Summed up: (§1)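 Compound held 2, 17 or 24 h in assay buffer (phosphate pH 6.8, with DTT) before testing. It was then incubated with 0.1 nM cathepsin B in 100 mM buffer with 2 mM DTT, 1 mM EDTA and 15 µM Z-Arg-Arg-AMC for 1 h at room temperature. Read-out was AMC fluorescence (ex 355/em 460). IC50 came from 16 2-fold dilutions.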

For data set [3], the target named is T1, Cathepsin B. As to the kind of experiment: Inhibition of human liver cathepsin B pre-incubated for 24 hrs in assay buffer with DTT. Summed up:
as §1

The target in data set [4] is T1, Cathepsin B. As to the kind of experiment: Inhibition of human liver cathepsin B pre-incubated for 2 hrs in buffer without DTT. Summed up: (§2)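 Compound held 2, 17 or 24 h in phosphate assay buffer pH 6.8 lacking DTT before testing. It was then run in the standard assay: 0.1 nM activated cathepsin B, 15 µM Z-Arg-Arg-AMC, 1 h at room temperature. Read-out was AMC fluorescence at 355/460 nm. IC50 came from a 16-point 2-fold dilution curve.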

The target of data set [5] is T1, Cathepsin B. The data set is described as follows: Inhibition of human liver cathepsin B pre-incubated for 17 hrs in buffer without DTT. Summed up:
as §2

Data set [6] deals with T1, Cathepsin B. The data set is described as follows: Inhibition of human liver cathepsin B pre-incubated for 2 hrs in assay buffer with DTT. Summed up: as §1
The target in data set [7] is T1, Cathepsin B. As to the kind of experiment: Inhibition of human liver cathepsin B pre-incubated for 24 hrs in buffer without DTT. Summed up: as §2
The target of data set [8] is T1, Cathepsin B. As to the kind of experiment: Inhibition of human liver cathepsin B pre-incubated for 2 hrs in non-buffer solution without DTT. Summed up: (§3)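 Compound held 2, 17 or 24 h in non-buffered solution without DTT before testing. It was then assayed against 0.1 nM activated cathepsin B with 15 µM Z-Arg-Arg-AMC for 1 h at room temperature. Read-out was AMC fluorescence at ex 355/em 460 nm. IC50 came from 16 2-fold dilutions.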

The target of data set [9] is T1, Cathepsin B. The data set is described as follows: Inhibition of human liver cathepsin B pre-incubated for 17 hrs in non-buffer solution without DTT. Summed up: as §3
For data set [10], the target named is T1, Cathepsin B. The data set is described as follows: Inhibition of human liver cathepsin B pre-incubated for 24 hrs in non-buffer solution without DTT. Summed up:
as §3

Data set [11] in a line: Stability of compound in presence of cathepsin B after 15 mins. Particulars: read-out: Stability. Format: ADME. Summed up: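 Stoichiometric incubation of ester (10 μM, 1 equiv) with activated cathepsin B (20 μM, 2 equiv) under standard assay conditions (100 mM sodium-potassium phosphate pH 6.8, 1 mM EDTA, 2 mM DTT); parallel run without enzyme. After 15 min, remaining parent and conversion to pyrazolone by-product measured by LC–MS, 6.5 min run.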

As to `COc1ccc(S(=O)(=O)n2nc(OC(=O)c3cccs3)cc2N)cc1`, on Cathepsin B [1], half-maximal inhibition (IC50) was put at 690 nM. That is a sub-micromolar value.
On Cathepsin B [1], `Nc1cc(OC(=O)c2cccs2)nn1S(=O)(=O)c1ccc(F)cc1` registered an IC50 of 440 nM.
As to `Cc1ccc(S(=O)(=O)n2nc(OC(=O)c3cccs3)cc2N)cc1`, the half-maximal inhibitory concentration (IC50) on Cathepsin B [1] was 1990 nM. This IC50 lies about 4.5-fold higher than the previous one.
At Cathepsin B [1], `Nc1cc(OC(=O)c2ccco2)nn1S(=O)(=O)c1ccc(F)cc1` gave an IC50 of 1260 nM.
Regarding `Nc1cc(OC(=O)c2cccs2)nn1S(=O)(=O)c1ccccc1`, the 50% inhibitory concentration (IC50) against Cathepsin B [2] was 45400 nM; on Cathepsin B [3], more than 50000 nM; on Cathepsin B [4], 1400 nM; against Cathepsin B [5] it was 700 nM; on Cathepsin B [1] it was 250 nM; against Cathepsin B [6], 9000 nM. For the same compound, the concentration for half-maximal inhibition (IC50) against Cathepsin B [7] came out at 3200 nM; on Cathepsin B [8], 1700 nM; at Cathepsin B [9], 1800 nM; against Cathepsin B [10], 5000 nM. Moreover, the remaining at 0.25 h in data set [11] amounted to 50%.
`Cc1ccc(S(=O)(=O)n2nc(OC(=O)c3ccco3)cc2N)cc1` showed an IC50 on Cathepsin B [1] of 1750 nM.

The values above are taken from ChEMBL document CHEMBL1146247, “Identification and characterization of 3-substituted pyrazolyl esters as alternate substrates for cathepsin B: the confounding effects of DTT and cysteine in biological assays” (Bioorg Med Chem Lett, 2007).
